Measurements taken from article PMC4111403 (Journal of Medicinal Chemistry, 2014).

Legend:
[1] = tested on: acetylated α-tubulin (AcTub) in QBI293 cells; experiment: QBI293 cell AcTub; assay type: cell-based; settings: for activity in AcTub assay: 1 μM; for increase of cellular AcTub (words, Figure 2): compared with 1
In short: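 QBI293 cells are an HEK293 derivative. Tubulin acetylation, which occurs on polymerized tubulin, serves as the cellular read-out of MT stabilization. Test compounds were run at 0.1 or 1 μM. AcTub was expressed relative to vehicle-treated cells and to a 0.1 μM reference MT-stabilizer positive control. Significance was assessed by two-tailed t-test.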

Pgp transporter = settings: cited from earlier work
[2] = tested on: acetylated α-tubulin (AcTub) in QBI293 cells; settings: 50–500 nM concentrations ref 8; cited from earlier work
[3] = tested on: AcTub levels in brain homogenates; settings: single ip injection 1–6 mg/kg, mice ref 4; cited from earlier work
human Pgp = human Pgp (Homo sapiens, UniProt P08183); experiment: Pgp-interaction assay; assay type: cell-based; settings: NCI/ADR-RES cells
human Pgp, sequence (P08183 whole entry): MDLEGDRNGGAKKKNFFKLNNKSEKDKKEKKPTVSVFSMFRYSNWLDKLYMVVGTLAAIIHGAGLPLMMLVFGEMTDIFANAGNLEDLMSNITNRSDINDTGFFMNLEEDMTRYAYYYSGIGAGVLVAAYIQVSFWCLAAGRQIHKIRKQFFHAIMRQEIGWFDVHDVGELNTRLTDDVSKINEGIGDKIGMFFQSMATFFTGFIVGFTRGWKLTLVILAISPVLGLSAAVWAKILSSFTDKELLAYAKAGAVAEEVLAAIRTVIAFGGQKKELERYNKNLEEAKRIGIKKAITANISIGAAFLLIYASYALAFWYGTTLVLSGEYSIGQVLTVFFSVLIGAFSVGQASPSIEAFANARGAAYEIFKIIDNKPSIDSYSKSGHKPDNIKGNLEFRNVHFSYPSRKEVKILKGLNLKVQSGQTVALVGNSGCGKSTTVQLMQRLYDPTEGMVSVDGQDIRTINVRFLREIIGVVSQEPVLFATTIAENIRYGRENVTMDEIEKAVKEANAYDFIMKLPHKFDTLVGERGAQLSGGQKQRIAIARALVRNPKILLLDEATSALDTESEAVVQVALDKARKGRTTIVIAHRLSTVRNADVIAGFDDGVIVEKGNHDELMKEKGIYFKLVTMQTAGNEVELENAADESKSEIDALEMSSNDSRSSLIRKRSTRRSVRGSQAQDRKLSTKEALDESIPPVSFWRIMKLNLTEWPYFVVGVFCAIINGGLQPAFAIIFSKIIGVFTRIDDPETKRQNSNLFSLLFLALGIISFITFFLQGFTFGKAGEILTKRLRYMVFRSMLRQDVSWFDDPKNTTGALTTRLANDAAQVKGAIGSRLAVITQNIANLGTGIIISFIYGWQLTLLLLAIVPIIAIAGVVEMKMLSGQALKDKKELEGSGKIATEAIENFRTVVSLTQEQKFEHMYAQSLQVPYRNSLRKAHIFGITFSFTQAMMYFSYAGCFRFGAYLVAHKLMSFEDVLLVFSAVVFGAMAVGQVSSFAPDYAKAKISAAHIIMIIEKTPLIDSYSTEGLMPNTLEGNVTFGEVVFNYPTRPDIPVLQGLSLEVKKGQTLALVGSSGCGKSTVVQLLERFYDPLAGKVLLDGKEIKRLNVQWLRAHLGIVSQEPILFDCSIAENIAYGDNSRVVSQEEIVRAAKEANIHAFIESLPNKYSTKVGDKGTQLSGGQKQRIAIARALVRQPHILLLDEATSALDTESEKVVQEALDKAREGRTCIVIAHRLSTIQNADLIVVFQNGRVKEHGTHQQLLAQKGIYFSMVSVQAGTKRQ

QBI293 cells = experiment: AcTub immunofluorescence of QBI293 cells; assay type: cell-based; settings: 4 h incubation; 2 at 100 nM, colchicine at 1 μM
[4] = tested on: Pgp-expressing cancer cell lines; settings: cited from earlier work
β-tubulin = β-tubulin ref 28; cited from earlier work
[5] = 16 h brain and plasma PK study after ip dosing; assay type: in vivo, CD1 mice; settings: for brain penetration / BBB permeability: mouse, ip dosing; for half-life: CD1, mouse, ip, 5 mg/kg
In short: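 2-month-old CD1 mice (20 g average). Plasma from EDTA-collected blood spun 4500g, 10 min, 4 °C; brain hemispheres sonicated in 10 mM ammonium acetate pH 5.7 (1:2 w/v). Acetonitrile-precipitated supernatants quantified by LC–MS/MS (positive ESI, MRM) against spiked-matrix standards 0.005–5 μM.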

[6] = Unbound fraction in brain homogenate by equilibrium dialysis; assay type: in vitro ADME; settings: ratio of brain Fu values
[7] = tested on: AcTub levels in brain homogenates; experiment: Brain pharmacodynamic effect: AcTub levels in brain homogenates; assay type: in vivo, WT mice; settings: 1 mg/kg daily ip for 4 or 6 days, n = 3
[8] = Brain and plasma levels 2 h after oral administration; assay type: in vivo, mice; settings: 2 h after oral administration of 10 mg/kg
In short: (§1)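 Dosing in 2-month-old CD1 mice (20 g average). Brain hemispheres homogenized by sonication in 10 mM ammonium acetate pH 5.7 (1:2 w/v); plasma from EDTA blood centrifuged 4500g, 10 min, 4 °C. Samples precipitated with acetonitrile, spun 15 000g, then analysed by UPLC–MS/MS with positive ESI and MRM. Quantified against brain- and plasma-matrix standard curves spanning 0.005–5 μM.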

tau transgenic (Tg) mice = settings: tau Tg mice with brain stem and spinal cord tau pathology ref 5; cited from earlier work
[9] = Brain and plasma compound concentration 1 h after ip injection; assay type: in vivo, CD1 mice; settings: 1 h after ip injection of 5 mg/kg, mouse
In short: as §1

## 5-(4-Chlorophenyl)-6-methyl-4-(2,4,6-trifluorophenyl)pyridazin-3(2H)-one [Compound 6, reference compound]
[1]
  activity in AcTub assay: essentially inactive
[1]; compound at 1 μM
  AcTub fold-change relative to vehicle control: 1.5 ± 0.8^ns fold-change

## C/C1=C/C[C@@H](/C(C)=C/c2csc(C)n2)OC(=O)C[C@H](O)C(C)(C)C(=O)[C@H](C)[C@@H](O)[C@@H](C)CCC1 [Compound 1, epothilone D]
Pgp transporter
  Pgp transporter inhibition: inhibitor of the Pgp transporter
[2]
  elevation of AcTub levels in cells: significant elevation
[3]
  elevation in AcTub levels in brain homogenates: significant elevation

## CNCCCOc1cc(F)c(-c2c(Cl)nc3ncnn3c2N[C@@H](C)C(F)(F)F)c(F)c1 [Compound 2, (S)-5-Chloro-6-(2,6-difluoro-4-(3-(methylamino)propoxy)phenyl)-N-(1,1,1-trifluoropropan-2-yl)[1,2,4]triazolo[1,5-a]pyrimidin-7-amine]
Human Pgp
  effect on Pgp function (calcein-AM transport): did not interfere appreciably with Pgp function
QBI293 cells
  AcTub staining by immunofluorescence: large increase in AcTub-positive structures
[1]
  increase of cellular AcTub (words, Figure 2): significant increase
[4]
  activity against Pgp-expressing cancer cell lines: active
β-tubulin
  competition for the taxane/epothilone binding site: not to compete
  effect on vinblastine binding: did affect vinblastine binding
[5]
  brain penetration / BBB permeability: negligible brain penetration

## Cc1nnc(Cl)c(-c2c(F)cc(F)cc2F)c1-c1ccc(Cl)s1 [Compound 7, 3-Chloro-5-(5-chlorothiophen-2-yl)-6-methyl-4-(2,4,6-trifluorophenyl)pyridazine, reference compound]
[1]
  activity in AcTub assay: essentially inactive

## C[C@H](Nc1c(-c2c(F)cc(OCCCN(C)C)cc2F)c(Cl)nc2ncnn12)C(F)(F)F [Compound 9, (S)-5-Chloro-6-(4-(3-(dimethylamino)propoxy)-2,6-difluorophenyl)-N-(1,1,1-trifluoropropan-2-yl)[1,2,4]triazolo[1,5-a]pyrimidin-7-amine]
Human Pgp
  effect on Pgp function (calcein-AM transport): did not interfere appreciably with Pgp function
[1]
  increase of cellular AcTub (words, Figure 2): large increase
[1]; compound at 0.1 μM
  AcTub fold-change relative to vehicle control (numbers in parentheses): (2.0 ± 1.4) fold-change
[5]; brain
  half-life: > 2 h
[5]; plasma
  half-life: > 2 h
[5]
  brain penetration / BBB permeability: relatively limited
[6]
  brain Fu value of 9 relative to 20: ~3 fold
[7]
  PD response: AcTub level in brain: significant PD response
[8]
  brain and plasma levels after oral dosing: micromolar levels

## C[C@H](Nc1nc(-c2cnccn2)nc(Cl)c1-c1c(F)cc(F)cc1F)C(F)(F)F [Compound 20, (S)-6-Chloro-2-(pyrazin-2-yl)-5-(2,4,6-trifluorophenyl)-N-(1,1,1-trifluoropropan-2-yl)pyrimidin-4-amine]
Human Pgp
  effect on Pgp function (calcein-AM transport): did not interfere appreciably with Pgp function
[1]
  increase of cellular AcTub (words, Figure 2): large increase
[5]
  brain penetration / BBB permeability: can readily partition across the BBB
[7]
  PD response: AcTub level in brain: significant PD response
[8]
  brain and plasma levels after oral dosing: micromolar levels

## CC(C)Nc1c(-c2c(F)cc(F)cc2F)c(Cl)nc2nccnc12 [Compound 37, 6-Chloro-N-isopropyl-7-(2,4,6-trifluorophenyl)pyrido[2,3-b]pyrazin-8-amine]
[1]
  activity in AcTub assay: essentially inactive

## COc1cc2c(c(OC)c1OC)-c1ccc(OC)c(=O)cc1[C@@H](NC(C)=O)CC2 [colchicine]
QBI293 cells
  AcTub staining by immunofluorescence: significant loss of AcTub staining

## CC(=O)O[C@H]1C(=O)[C@@]2(C)[C@H]([C@H](OC(=O)c3ccccc3)[C@]3(O)C[C@H](OC(=O)[C@H](O)[C@@H](NC(=O)c4ccccc4)c4ccccc4)C(C)=C1C3(C)C)[C@]1(OC(C)=O)CO[C@@H]1C[C@@H]2O [paclitaxel]
Tau transgenic (Tg) mice
  effect on neurodegenerative phenotype of tau Tg mice: improve the neurodegenerative phenotype

## (S)-N-(3-(4-(5-Chloro-7-((1,1,1-trifluoropropan-2-yl)amino)[1,2,4]triazolo[1,5-a]pyrimidin-6-yl)-3,5-difluorophenoxy)propyl)pivalamide [Compound 16]
[1]; compound at 1 μM
  AcTub fold-change relative to vehicle control: 2.4 ± 0.9 fold-change
[1]; compound at 1 μM, relative to positive control 0.1 μM 2
  AcTub fold-change relative to 0.1 μM 2: 0.7 ± 0.1 fold-change
[9]
  B/P (brain-to-plasma ratio): 0.12 ± 0.03
  brain concentration: 170 ± 10 nM
  plasma concentration: 1500 ± 500 nM
